Hits are enriched below; roughly 1.8% of the tested compounds scored in any of these assays.
CHRM5 PAM = CHRM5 positive allosteric modulation; P08912; CHO-K1 hM5, Fluo-8 calcium, ACh EC20 PAM; 0% = ACh EC20, 100% = ACh EC100; activation, % at 3 µM; actives 0.3% (n = 360,000); AID 624038;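 active means activation above the run cutoff, the mean activation of all test compounds plus 3 SD, cut at about 18% in these data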
Target sequence (P08912 whole entry, looked up): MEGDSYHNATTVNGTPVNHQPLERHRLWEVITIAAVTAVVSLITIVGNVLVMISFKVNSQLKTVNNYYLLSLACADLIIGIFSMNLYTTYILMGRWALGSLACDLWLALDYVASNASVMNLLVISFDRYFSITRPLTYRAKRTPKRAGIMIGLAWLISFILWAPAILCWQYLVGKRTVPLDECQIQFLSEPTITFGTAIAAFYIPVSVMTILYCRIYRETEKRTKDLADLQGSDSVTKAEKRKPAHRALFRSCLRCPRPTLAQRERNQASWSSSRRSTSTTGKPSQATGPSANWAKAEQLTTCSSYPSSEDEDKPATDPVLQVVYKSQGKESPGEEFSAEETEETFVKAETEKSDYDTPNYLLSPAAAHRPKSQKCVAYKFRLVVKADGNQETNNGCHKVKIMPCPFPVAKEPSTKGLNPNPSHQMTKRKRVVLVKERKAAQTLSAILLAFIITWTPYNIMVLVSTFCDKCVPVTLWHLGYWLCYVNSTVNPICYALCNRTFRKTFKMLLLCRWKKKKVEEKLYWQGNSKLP
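System – CHO-K1 hM5 cells · Compound – 3 µM, single dose · Incubation – compound preincubation 140 s before EC20 acetylcholine addition · Technique – Fluo-8 calcium fluorescence · Measure – Max/basal fluorescence ratio as % of EC20–EC100 ACh window · Benchmarks – low control EC20 acetylcholine (0%), high control EC100 acetylcholine (100%) · Replication – singlicate, one well per test compound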
CHRM4 PAM = positive allosteric modulators of human muscarinic M4 receptor | P08173 | CHO-K1 hM4/Gqi5, Fluo-8 calcium fluorescence, ACh EC20; 0% = ACh EC20, 100% = maximal ACh | activation, % at 3 µM | actives 0.4% (n = 360,000) | AID 624126;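 active means activation above its plate's cutoff, the mean activation of sample wells plus 3 SD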
M5 ag = agonists of human muscarinic M5 receptor (CHRM5); CHO-K1 hM5 cells, Fluo-8 calcium fluorescence; 0% DMSO wells, 100% maximal acetylcholine response; activation, % at 3 µM; actives 0.19% (n = 360,000); P08912;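 active means activation above the run's mean over test compounds plus 3 SD, cut at about 23% in these data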;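 further: signal is peak over basal fluorescence ratio across the kinetic read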
CHRM4 agonist = CHRM4 agonism in calcium assay; P08173; CHO-K1 hM4/Gqi5, Fluo-8 calcium fluorescence; vehicle 0%, full acetylcholine response 100%; activation, % at 3 µM; actives 0.14% (n = 360,000); AID 624127;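 active means activation above the run mean over all test wells plus 3 SD, cut at about 32% in these data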;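 further: peak over basal fluorescence ratio per well then scaled between controls; 0% = DMSO wells and 100% = acetylcholine at EC100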
CHRM4 antagonist = antagonists of human muscarinic M4 receptor (CHRM4) | CHO-hM4 cells, ACh EC80, Fluo-8 calcium fluorescence | P08173 | inhibition, % at 3 µM | actives 0.73% (n = 360,000);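 active means inhibition above its plate's cutoff, the mean inhibition of sample wells plus 3 SD, cut at about 27% in these data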;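 further: 0% = acetylcholine EC80 with DMSO and 100% = DMSO without agonist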
M5 antag = CHRM5 antagonism in calcium assay | CHO-hM5 cells, Fluo-8 calcium fluorescence, ACh EC80 | inhibition, % at 3 µM | AID 624040 | actives 0.59% (n = 360,000);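 active means inhibition above a per-plate cutoff, the mean of that plate's test compounds plus 3 SD, cut at about 27% in these data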;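 further: 0% = acetylcholine EC80 with DMSO and 100% = DMSO without agonist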
The depositor's hits bear a star.

SMILES | CHRM5 PAM | CHRM4 PAM | M5 ag | CHRM4 agonist | CHRM4 antagonist | M5 antag
Cc1ccc2nc(NCCNC(=O)c3ccccc3)c(C#N)cc2c1 | 12 | -14 | 0 | 0 | 51* | 5
O=C(CNC(=O)c1ccc(C(F)(F)F)cc1)NC1CC1 | 10 | -3 | -1 | 0 | 9 | -2
Cc1ccc2c(c1)NC(=O)[C@@]1(C)[C@@H](c3ccccc3)[C@H]3COc4ccccc4[C@@H]3N1C2=O | -1 | -9 | -1 | 1 | 6 | 0
N#C/C(=C\c1ccc(O)cc1)c1nc2ccccc2o1 | -9 | -11 | 10 | 9 | 14 | 10
CCN1/C(=C/c2ccc3cc(C)ccc3[n+]2CC)Sc2ccccc21 | -21 | -9 | 24* | 14 | 33* | 60*
Cc1cccc(OCC(=O)Nc2ccc(N3CCN(C(=O)c4ccco4)CC3)cc2)c1 | -26 | -10 | 10 | 28 | 12 | 27*
O=C(CSc1nnc(Cc2ccccc2)o1)N1CCc2ccccc21 | 0 | 11 | -5 | 1 | -9 | -2
CC(C)CNc1nc(N)c([N+](=O)[O-])c(NCC2CCCO2)n1 (stereo not given) | 11 | 35* | -1 | 2 | 1 | -6
Cc1ccccc1OCCn1cc(C(=S)N2CCCC2)c2ccccc21 | -15 | -3 | -6 | 1 | -7 | -9
Cc1cc(C)nc(/N=C(\N)Nc2ccc(OCc3ccccc3)cc2)n1 | -19 | -28 | 63* | 111* | 98* | 96*
O=C(O)C1=CC2C=C(Cl)C=CC2OC1=O (stereo not given) | 5 | 2 | 1 | -1 | -3 | 5
O=C(CCCN=C1NS(=O)(=O)c2ccccc21)OCC(=O)c1ccccc1 | -5 | 4 | 7 | 4 | -11 | 3
Cc1cc(/C=C2\NC(=S)N(C)C2=O)ccc1N1CCCC1 | -23 | -25 | 138* | 82* | 45* | 59*
Cc1sc2ncnc(NC3CCN(Cc4ccccc4)CC3)c2c1C | -29 | -18 | -8 | 11 | 19 | 29*
CN(C)CCCNc1oc(/C=C/c2ccccc2)nc1C#N | 32* | 4 | 3 | 1 | -5 | 24
Cc1cccc2c(=O)n(C(=O)c3ccccc3)c(N)nc12 | -6 | -6 | 2 | 2 | 5 | 3
CC(=O)Nc1ccc(OCC(O)Cn2c3ccccc3c3ccccc32)c(C)c1 (stereo not given) | -12 | -11 | 11 | 26 | 27* | 15
O=C(NNC(=O)c1ccc(Oc2cc(Cl)cc(Cl)c2)o1)c1ccccc1 | -8 | -21 | 2 | 11 | 5 | 12
CCN1CCN(CCCNC(=O)C2CCCN(c3nnc(-n4cccc4)s3)C2)CC1 (stereo not given) | -2 | 27* | -2 | 0 | -10 | -4
O=C1C=CC(=O)N1c1ccc2c(c1)Cc1cc(F)ccc1-2 | 10 | -8 | -2 | 8 | 37* | -3
CSc1cccc(NC(=S)N(CCN(C)C)C(C)c2ccccn2)c1 (stereo not given) | -6 | 16 | -1 | 7 | 33* | 3
CCCN1C(=O)/C(=C/c2ccc(N3CCCC3)c(C)c2)NC1=S | -46 | -19 | 69* | 77* | 54* | 62*
c1ccc(-n2cnc3ccccc32)nc1 | -3 | 0 | -3 | 0 | -5 | 14
O=C(NCCCc1ccccc1)c1ccc(Br)o1 | 6 | 31* | -4 | 0 | 6 | 1
CS(=O)(=O)c1cc([N+](=O)[O-])c(Sc2nc3ccccc3[nH]2)c([N+](=O)[O-])c1 | 7 | -1 | 0 | 3 | 38* | 13
Cc1cc2oc(C(=O)Nc3nonc3C)c(C)c2cc1Cl | 0 | 1 | 0 | 1 | -6 | 0
CCCCCCCCCCCCCCCC[n+]1ccccc1 | -19 | -16 | -2 | 0 | 45* | 86*

Screening data deposited in PubChem BioAssay by The Scripps Research Institute Molecular Screening Center.
